ChEMBL document CHEMBL4304834, “3-Amino-chromanes and Tetrahydroquinolines as Selective 5-HT2B, 5-HT7, or σ1 Receptor Ligands” (ACS Med Chem Lett, 2019)
pKi: −log10 of the molar value.

Experiments:
[1] = target: T1, Muscarinic acetylcholine receptor M1 (Homo sapiens, UniProt P11229); assay: Displacement of [3H]-QNB/[3H]-NMS from human recombinant Muscarinic acetylcholine M1 receptor expressed in stable CHO cells after 90 mins by microbeta scintillation counting method; format: cell-based
T1 sequence (P11229 whole entry): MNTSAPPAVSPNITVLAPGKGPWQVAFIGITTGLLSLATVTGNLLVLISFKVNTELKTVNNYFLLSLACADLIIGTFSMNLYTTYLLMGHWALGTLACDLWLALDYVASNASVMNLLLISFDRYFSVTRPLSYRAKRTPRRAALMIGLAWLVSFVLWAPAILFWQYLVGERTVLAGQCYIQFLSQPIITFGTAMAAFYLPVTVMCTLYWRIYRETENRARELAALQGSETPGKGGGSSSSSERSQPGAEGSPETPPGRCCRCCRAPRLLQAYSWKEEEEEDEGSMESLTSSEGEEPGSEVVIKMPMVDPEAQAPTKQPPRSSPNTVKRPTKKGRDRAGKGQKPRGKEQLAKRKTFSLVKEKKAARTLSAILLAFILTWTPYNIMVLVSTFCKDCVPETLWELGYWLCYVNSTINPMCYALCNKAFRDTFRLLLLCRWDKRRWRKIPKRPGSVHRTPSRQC
Method in brief: (§1)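 Radioligand binding was run by the NIMH Psychoactive Drug Screening Program. Compounds were first screened at 10 μM. Those giving ≥50% binding were taken to full competition curves. Ki is reported as pKi from a sigmoidal curve fit of triplicate measurements in a single experiment; the error is the curve-fit error.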

[2] = target: Kappa-type opioid receptor (Homo sapiens, UniProt P41145); assay: Displacement of [3H]-U69593 from human recombinant KOR receptor expressed in stable HEK cells after 90 mins by microbeta scintillation counting method; format: cell-based; method in brief: as §1
Kappa-type opioid receptor, sequence (P41145 whole entry): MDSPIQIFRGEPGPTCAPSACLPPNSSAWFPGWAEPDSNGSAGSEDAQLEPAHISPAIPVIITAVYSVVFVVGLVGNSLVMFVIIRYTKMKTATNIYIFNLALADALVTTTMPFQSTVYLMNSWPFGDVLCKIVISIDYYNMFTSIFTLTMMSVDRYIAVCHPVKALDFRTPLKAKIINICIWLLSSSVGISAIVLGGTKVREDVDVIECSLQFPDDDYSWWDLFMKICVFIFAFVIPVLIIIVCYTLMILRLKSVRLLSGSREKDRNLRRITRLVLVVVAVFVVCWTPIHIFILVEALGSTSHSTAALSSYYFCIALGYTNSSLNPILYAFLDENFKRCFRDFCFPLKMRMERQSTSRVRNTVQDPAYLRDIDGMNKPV

[3] = target: 5-hydroxytryptamine receptor 6 (Homo sapiens, UniProt P50406); assay: Displacement of [3H]-LSD from human recombinant 5-HT6 receptor expressed in stable HEK cells after 90 mins by microbeta scintillation counting method; format: cell-based
5-hydroxytryptamine receptor 6, sequence (P50406 whole entry): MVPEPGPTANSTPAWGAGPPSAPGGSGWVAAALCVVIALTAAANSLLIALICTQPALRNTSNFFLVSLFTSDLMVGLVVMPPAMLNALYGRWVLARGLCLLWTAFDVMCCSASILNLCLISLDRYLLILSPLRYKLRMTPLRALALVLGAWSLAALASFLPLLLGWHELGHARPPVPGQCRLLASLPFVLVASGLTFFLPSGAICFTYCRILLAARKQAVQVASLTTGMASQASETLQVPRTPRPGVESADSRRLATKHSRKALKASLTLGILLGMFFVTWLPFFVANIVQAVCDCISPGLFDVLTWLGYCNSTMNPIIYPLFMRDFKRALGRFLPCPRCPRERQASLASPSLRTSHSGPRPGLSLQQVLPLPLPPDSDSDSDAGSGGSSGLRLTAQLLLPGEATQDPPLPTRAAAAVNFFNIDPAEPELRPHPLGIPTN
Method in brief: (§2)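 Radioligand binding run by the NIMH Psychoactive Drug Screening Program. […] Otherwise Ki comes from sigmoidal curve fits of triplicate measurements in a single experiment, or is averaged over repeated experiments each run in triplicate.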

[4] = target: T2, 5-hydroxytryptamine receptor 1A (Homo sapiens, UniProt P08908); assay: Displacement of [3H]-Way100635 from human recombinant 5-HT1A expressed in stable CHO cells after 90 mins by microbeta scintillation counting method; format: cell-based; conditions: for Ki: read-out: pKi (converted); for pKi: read-out: Ki
T2 sequence (P08908 whole entry): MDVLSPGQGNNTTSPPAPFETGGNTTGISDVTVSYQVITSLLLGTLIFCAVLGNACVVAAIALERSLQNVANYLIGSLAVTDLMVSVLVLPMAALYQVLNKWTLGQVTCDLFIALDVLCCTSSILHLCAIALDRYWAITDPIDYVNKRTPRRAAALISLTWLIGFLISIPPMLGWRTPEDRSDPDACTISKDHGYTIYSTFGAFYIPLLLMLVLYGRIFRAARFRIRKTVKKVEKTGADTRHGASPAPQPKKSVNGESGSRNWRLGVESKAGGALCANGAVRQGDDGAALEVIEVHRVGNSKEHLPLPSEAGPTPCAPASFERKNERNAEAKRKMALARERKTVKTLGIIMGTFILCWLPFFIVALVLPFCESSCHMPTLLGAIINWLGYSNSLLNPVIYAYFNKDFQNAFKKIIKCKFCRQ
Method in brief: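 Run by NIMH Psychoactive Drug Screening Program. Otherwise, competition binding curves are generated and pKi is taken from a sigmoidal curve fit. Data are either triplicate measurements within one experiment, with the error from the fit, or the mean of repeated experiments, each run in triplicate.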

[5] = target: 5-hydroxytryptamine receptor 1D (Homo sapiens, UniProt P28221); assay: Displacement of [3H]5-CT from human recombinant 5-HT1D receptor transiently expressed in HEKT cells after 90 mins by microbeta scintillation counting method; format: cell-based; method in brief: as §1
5-hydroxytryptamine receptor 1D, sequence (P28221 whole entry): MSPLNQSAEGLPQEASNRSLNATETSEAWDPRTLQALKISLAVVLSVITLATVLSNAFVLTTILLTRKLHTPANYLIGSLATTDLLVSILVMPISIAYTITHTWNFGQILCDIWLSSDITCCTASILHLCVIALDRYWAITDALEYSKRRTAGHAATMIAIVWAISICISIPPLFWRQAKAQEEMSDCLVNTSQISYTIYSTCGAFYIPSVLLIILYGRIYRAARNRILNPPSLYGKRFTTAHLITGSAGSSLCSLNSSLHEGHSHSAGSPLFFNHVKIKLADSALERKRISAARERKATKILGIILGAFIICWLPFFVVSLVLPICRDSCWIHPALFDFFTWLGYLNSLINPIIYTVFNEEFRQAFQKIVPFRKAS

Rattus norvegicus = species on record: Rattus norvegicus; assay: Displacement of [3H]-PK11195 from PBR receptor in rat brain at 10 uM incubated for 90 mins by microbeta scintillation counting method relative to control; format: tissue-based; method in brief: as §2
[6] = target: T3, Alpha-2C adrenergic receptor (Homo sapiens, UniProt P18825); assay: Displacement of [3H]-Rauwolscine from human recombinant adrenergic Alpha2C receptor expressed in stable MDCK cells after 90 mins by microbeta scintillation counting method; format: cell-based; method in brief: as §1
T3 sequence (P18825 whole entry): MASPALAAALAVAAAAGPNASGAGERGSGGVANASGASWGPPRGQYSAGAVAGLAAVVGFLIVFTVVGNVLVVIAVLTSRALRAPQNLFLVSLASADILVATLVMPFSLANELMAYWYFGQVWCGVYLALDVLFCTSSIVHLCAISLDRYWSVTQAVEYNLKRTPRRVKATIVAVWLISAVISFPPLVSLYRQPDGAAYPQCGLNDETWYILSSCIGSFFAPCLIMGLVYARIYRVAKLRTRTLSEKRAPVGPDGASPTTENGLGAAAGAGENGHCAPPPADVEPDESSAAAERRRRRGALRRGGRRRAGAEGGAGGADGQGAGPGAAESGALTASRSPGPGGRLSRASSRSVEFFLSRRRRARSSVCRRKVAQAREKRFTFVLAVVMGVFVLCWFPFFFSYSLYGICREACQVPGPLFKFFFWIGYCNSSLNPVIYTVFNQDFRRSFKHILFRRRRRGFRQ

D(1B) dopamine receptor = D(1B) dopamine receptor (Homo sapiens, UniProt P21918); assay: Displacement of [3H]-SCH23390 from human recombinant dopamine D5 receptor expressed in HEKT cells at 10 uM after 90 mins by microbeta scintillation counting method relative to control; format: cell-based
D(1B) dopamine receptor, sequence (P21918 whole entry): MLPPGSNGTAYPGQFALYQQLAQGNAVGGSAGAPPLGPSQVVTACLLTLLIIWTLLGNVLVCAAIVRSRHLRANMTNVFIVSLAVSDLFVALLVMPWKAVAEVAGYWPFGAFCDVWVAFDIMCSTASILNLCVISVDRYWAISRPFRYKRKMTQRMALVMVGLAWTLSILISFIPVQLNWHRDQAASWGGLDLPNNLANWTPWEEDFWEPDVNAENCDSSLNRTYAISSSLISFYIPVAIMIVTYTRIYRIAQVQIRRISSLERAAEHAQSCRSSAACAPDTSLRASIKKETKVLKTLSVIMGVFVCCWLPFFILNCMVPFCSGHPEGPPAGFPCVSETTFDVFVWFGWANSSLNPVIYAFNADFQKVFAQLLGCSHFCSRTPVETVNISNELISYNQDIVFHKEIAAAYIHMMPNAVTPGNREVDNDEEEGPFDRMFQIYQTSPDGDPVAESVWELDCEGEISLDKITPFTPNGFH

[7] = target: 5-hydroxytryptamine receptor 2A (Homo sapiens, UniProt P28223); assay: Displacement of [3H]-Ketanserin from human recombinant 5-HT2A receptor transiently expressed in HEKT cells after 90 mins by microbeta scintillation counting method; format: cell-based; method in brief: as §2
5-hydroxytryptamine receptor 2A, sequence (P28223 whole entry): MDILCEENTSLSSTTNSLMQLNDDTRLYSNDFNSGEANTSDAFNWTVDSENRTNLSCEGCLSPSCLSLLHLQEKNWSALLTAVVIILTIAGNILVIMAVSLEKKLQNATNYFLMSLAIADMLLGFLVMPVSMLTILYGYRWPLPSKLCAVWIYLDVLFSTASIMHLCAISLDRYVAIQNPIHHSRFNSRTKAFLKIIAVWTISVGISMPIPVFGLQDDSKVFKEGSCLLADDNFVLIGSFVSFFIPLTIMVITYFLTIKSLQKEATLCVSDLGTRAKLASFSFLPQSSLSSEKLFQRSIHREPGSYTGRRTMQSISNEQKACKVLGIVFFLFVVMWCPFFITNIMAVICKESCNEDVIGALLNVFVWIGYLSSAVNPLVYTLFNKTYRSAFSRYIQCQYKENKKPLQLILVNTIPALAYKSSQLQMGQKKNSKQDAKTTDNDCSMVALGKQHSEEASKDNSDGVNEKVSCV

[8] = target: Muscarinic acetylcholine receptor M3 (Homo sapiens, UniProt P20309); assay: Displacement of [3H]-QNB/[3H]-NMS from human recombinant Muscarinic acetylcholine M3 receptor expressed in stable CHO cells after 90 mins by microbeta scintillation counting method; format: cell-based; method in brief: as §1
Muscarinic acetylcholine receptor M3, sequence (P20309 whole entry): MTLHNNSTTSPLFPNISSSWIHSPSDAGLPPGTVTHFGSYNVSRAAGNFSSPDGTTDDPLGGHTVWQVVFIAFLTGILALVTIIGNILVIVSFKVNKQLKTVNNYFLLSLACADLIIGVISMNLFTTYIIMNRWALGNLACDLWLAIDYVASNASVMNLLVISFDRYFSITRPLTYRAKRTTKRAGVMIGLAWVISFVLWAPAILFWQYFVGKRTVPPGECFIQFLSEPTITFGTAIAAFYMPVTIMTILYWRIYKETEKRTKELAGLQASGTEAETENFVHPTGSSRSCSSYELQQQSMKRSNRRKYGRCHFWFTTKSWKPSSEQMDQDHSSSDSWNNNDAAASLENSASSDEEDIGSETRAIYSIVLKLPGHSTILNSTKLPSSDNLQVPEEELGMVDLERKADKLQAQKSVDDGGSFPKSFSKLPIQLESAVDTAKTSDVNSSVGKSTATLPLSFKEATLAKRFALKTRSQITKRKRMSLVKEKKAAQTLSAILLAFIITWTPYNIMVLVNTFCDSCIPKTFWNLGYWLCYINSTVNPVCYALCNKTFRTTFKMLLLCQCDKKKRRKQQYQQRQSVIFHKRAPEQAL

pKi [4] | pKi ([4]; cho) | SMILES | pKi [1] | pKi [2] | pKi [3] | Ki [4] [µM] | pKi [5] | inhibition (Rattus norvegicus) [%] | pKi [6] | inhibition (D(1B) dopamine receptor) [%] | pKi [7] | pKi [8]
 |  | CC[C@H]1c2cc(OC)ccc2CC[C@@]1(C)N (racemic) | < 5.00 | 6.50 | < 5.00 | 0.631 | < 5.00 | < 50 | < 5.00 | < 50 | < 5.00 | < 5.00
 |  | CC[C@H]1c2cc(C)ccc2OC[C@@]1(C)N (racemic) | < 5.00 | < 5.00 | < 5.00 | 2 | < 5.00 | < 50 | < 5.00 | < 50 | < 5.00 | < 5.00
7.13 |  | CC[C@H]1c2ccccc2N(c2ccccc2)C[C@@]1(C)N (racemic) | < 5.00 | < 5.00 | < 5.00 |  | < 5.00 |  | < 5.00 |  | < 5.00 | < 5.00
 | < 5.00 | C[C@@]12CN(c3ccccc3)c3ccccc3[C@@H]1CCN2 (racemic) | < 5.00 | < 5.00 | < 5.00 | > 10 | < 5.00 |  | 6.00 |  |  | < 5.00
 |  | COc1cc(OC)c2c(c1)OC[C@@]1(C)NCC[C@@H]21 (racemic) | < 5.00 | < 5.00 | < 5.00 | 1 | < 5.00 | < 50 | < 5.00 | < 50 |  | < 5.00
